Test results taken from ChEMBL document CHEMBL4725389, “Novel Blocker of Onco SK3 Channels Derived from Scorpion Toxin Tamapin and Active against Migration of Cancer Cells” (ACS Med Chem Lett, 2020).
Activity calls are given as the source filed them. The calls are words filed in the database; no cut-off is given here. Positions of bridges follow the written chain, without caps; N, C: chain ends. Residues, ends and D or L forms follow the SMILES beside them.

Legend:
[1] = target: Small conductance calcium-activated potassium channel protein 2 (Rattus norvegicus, UniProt P70604); assay: Inhibition of recombinant rat SK2 expressed in HEK293 cells assessed as […] at membrane potential -120 mV for 50 ms followed by 400 ms voltage ramp to 60 mV by whole cell patch clamp method; assay type: cell-based
Sequence of Small conductance calcium-activated potassium channel protein 2 (P70604 whole entry): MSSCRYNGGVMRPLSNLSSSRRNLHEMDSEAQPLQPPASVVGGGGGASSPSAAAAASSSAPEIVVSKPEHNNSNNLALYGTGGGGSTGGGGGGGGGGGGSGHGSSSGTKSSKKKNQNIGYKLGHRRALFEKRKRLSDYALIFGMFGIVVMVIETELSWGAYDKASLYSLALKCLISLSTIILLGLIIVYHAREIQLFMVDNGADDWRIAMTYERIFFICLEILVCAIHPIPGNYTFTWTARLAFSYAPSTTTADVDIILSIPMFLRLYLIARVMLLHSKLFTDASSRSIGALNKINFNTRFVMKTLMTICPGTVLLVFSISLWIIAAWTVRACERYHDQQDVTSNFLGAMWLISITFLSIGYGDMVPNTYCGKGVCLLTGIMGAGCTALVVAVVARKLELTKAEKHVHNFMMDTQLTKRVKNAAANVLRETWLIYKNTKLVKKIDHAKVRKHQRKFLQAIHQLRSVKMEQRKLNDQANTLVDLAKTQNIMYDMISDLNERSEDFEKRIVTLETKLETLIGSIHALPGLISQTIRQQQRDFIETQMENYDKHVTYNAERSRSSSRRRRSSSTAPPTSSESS

[2] = target: T1, Small conductance calcium-activated potassium channel protein 3 (Homo sapiens, UniProt Q9UGI6); assay: Inhibition of recombinant human SK3 expressed in HEK293T cells assessed as […] at membrane potential -120 mV for 50 ms followed by 400 ms voltage ramp to 60 mV by whole cell patch clamp method; assay type: cell-based, HEK-293T
T1 sequence (Q9UGI6 whole entry): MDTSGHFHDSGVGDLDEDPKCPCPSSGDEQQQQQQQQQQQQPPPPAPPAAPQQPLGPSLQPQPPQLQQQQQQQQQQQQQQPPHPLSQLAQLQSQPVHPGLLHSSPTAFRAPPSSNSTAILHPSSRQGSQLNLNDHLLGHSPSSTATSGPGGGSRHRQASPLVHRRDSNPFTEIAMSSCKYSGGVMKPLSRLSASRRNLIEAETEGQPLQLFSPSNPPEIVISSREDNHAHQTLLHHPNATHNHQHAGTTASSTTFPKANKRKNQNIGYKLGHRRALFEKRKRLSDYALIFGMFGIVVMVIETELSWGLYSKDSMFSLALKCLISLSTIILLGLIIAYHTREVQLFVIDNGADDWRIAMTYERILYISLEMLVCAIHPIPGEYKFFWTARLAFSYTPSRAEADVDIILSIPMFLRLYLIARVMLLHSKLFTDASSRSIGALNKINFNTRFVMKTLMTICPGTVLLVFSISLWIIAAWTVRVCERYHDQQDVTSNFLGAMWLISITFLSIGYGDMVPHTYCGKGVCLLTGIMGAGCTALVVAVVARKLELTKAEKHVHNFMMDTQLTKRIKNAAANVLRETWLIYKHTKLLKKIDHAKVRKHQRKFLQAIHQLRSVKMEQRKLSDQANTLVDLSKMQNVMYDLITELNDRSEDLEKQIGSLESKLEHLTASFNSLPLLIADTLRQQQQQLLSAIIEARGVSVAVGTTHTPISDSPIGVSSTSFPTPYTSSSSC

[3] = system: MDA-MB-435; assay: Inhibition of cell migration in human MDA-MB-435 cells transfected with lentivrus-encoding shRNA against SK3 by matrigel invasion method relative to control; assay type: functional
Method in brief: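 MDA-MB-435s cells lacking SK3 expression were exposed to peptides at 100 nM. Migration is given as migrating cells with peptide divided by migrating cells under control conditions (means ± SEM, N = 4, n = 12). Groups were compared by Kruskal–Wallis with post hoc tests.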

[4] = target: T1, Small conductance calcium-activated potassium channel protein 3; assay: Inhibition of recombinant human SK3 expressed in HEK293T cells assessed as ratio of amplitude of outward current blocked in presence and absence of compound at 1 nM and holding potential at 0 mV and ramp voltage from -100 to 100 mV by whole cell patch clamp method relative to control; assay type: cell-based
Method in brief: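 Whole-cell patch clamp on HEK293T cells expressing recombinant human SK3, pCa 6. Ramp from −100 to 100 mV over 500 ms, holding at 0 mV; currents analysed at 0 mV. Peptide at 1 nM, then 100 nM apamin to block residual SKCa current. Inhibition = ratio of outward current amplitude blocked at 1 nM to amplitude without compound.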

[5] = target: T1, Small conductance calcium-activated potassium channel protein 3; assay: Inhibition of recombinant human SK3 expressed in HEK293T cells assessed as reduction in channel current with holding potential 0 mV and ramp voltage from -100 to 100 mV by whole cell patch clamp method; assay type: cell-based, HEK-293T
Method in brief: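 HEK293T stably expressing recombinant human SK3, whole-cell recording at pCa 6. Ramp −100 to 100 mV, 500 ms, from 0 mV holding; current at 0 mV taken as SKCa-only. Concentration–response curves fitted for EC50 (means ± SEM, n = 3–8).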

[6] = target: T1, Small conductance calcium-activated potassium channel protein 3; assay: Inhibition of recombinant human SK3 expressed in HEK293T cells at 10 nM and holding potential at 0 mV and ramp voltage from -100 to 100 mV by whole cell patch clamp method relative to control; assay type: cell-based; conditions: HEK-293T
[7] = target: T1, Small conductance calcium-activated potassium channel protein 3; assay: Inhibition of SK3-dependent cell migration in human MDA-MB-435 cells assessed as ratio of total cells migrating by matrigel invasion method relative to control; assay type: cell-based
[8] = target: Small conductance calcium-activated potassium channel protein 2 (Rattus norvegicus) (UniProt P70604); assay: Inhibition of recombinant rat SK2 expressed in HEK293 cells at 10 nM and holding potential at 0 mV and ramp voltage from -100 to 100 mV by whole cell patch clamp method relative to control; assay type: cell-based
Sequence of Small conductance calcium-activated potassium channel protein 2 (Rattus norvegicus) (P70604 whole entry): as the sequence (P70604 whole entry) above

[9] = system: MDA-MB-435; assay: Inhibition of cell migration in human MDA-MB-435 cells expressing SK3 by matrigel invasion method relative to control

Row | Structure (SMILES) | EC50 [1] [nM] | EC50 [2] [nM] | inhibition [4] [%] | EC50 [5] [nM] | inhibition [6] [%] | inhibition [8] [%] | other results
1 | CC[C@H](C)[C@@H]1NC(=O)[C@@H]2CSSC[C@H](NC(=O)[C@H](Cc3ccccc3)NC(=O)[C@H](C)N)C(=O)N[C@@H](CC(N)=O)C(=O)N[C@@H](CC(C)C)C(=O)N[C@@H](CCCNC(=N)N)C(=O)N[C@@H](CCSC)C(=O)N[C@H]3CSSC[C@H](NC(=O)[C@H](CCCCN)NC(=O)[C@H](CC(=O)O)NC(=O)CNC1=O)C(=O)N[C@@H](CCC(=O)O)C(=O)N[C@H](C(=O)N[C@H](C(=O)N[C@@H](CCCCN)C(=O)N[C@@H](Cc1c[nH]cn1)C(=O)O)C(C)C)CSSC[C@H](NC(=O)[C@H](CO)NC(=O)[C@H](CC(C)C)NC(=O)[C@H](CCC(N)=O)NC3=O)C(=O)N[C@@H](CCCNC(=N)N)C(=O)N[C@@H](CO)C(=O)N[C@@H](CC(C)C)C(=O)NCC(=O)N[C@@H](CC(C)C)C(=O)N[C@@H](CC(C)C)C(=O)NCC(=O)N[C@@H](CCCCN)C(=O)N2 (H-AFCNLRMCQLSCRSLGLLGKCIGDKCECVKH-OH; disulfide 3-21, 8-26, 12-28) | 0.29 | 1.1 | – | – | – | – | –
2 | CC[C@H](C)[C@@H]1NC(=O)[C@@H]2CSSC[C@H](NC(=O)[C@@H](NC(=O)[C@H](C)N)C(C)C)C(=O)N[C@@H](CC(N)=O)C(=O)N[C@@H](CC(C)C)C(=O)N[C@@H](CCCCN)C(=O)N[C@@H](CCCNC(=N)N)C(=O)N[C@H]3CSSC[C@H](NC(=O)[C@H](CCCCN)NC(=O)[C@H](CC(=O)O)NC(=O)CNC1=O)C(=O)N[C@@H](CCC(=O)O)C(=O)N[C@H](C(=O)N[C@H](C(=O)N[C@@H](CCCCN)C(=O)N[C@@H](Cc1c[nH]cn1)C(N)=O)C(C)C)CSSC[C@H](NC(=O)[C@H](CO)NC(=O)[C@H](CC(C)C)NC(=O)[C@H](CCC(N)=O)NC3=O)C(=O)N[C@@H](CCCNC(=N)N)C(=O)N[C@@H](CO)C(=O)N[C@@H](CC(C)C)C(=O)NCC(=O)N[C@@H](CC(C)C)C(=O)N[C@@H](CC(C)C)C(=O)NCC(=O)N[C@@H](CCCCN)C(=O)N2 (H-AVCNLKRCQLSCRSLGLLGKCIGDKCECVKH-NH2; disulfide 3-21, 8-26, 12-28) | – | 3.8 | – | – | – | – | –
3 | CC[C@H](C)[C@@H]1NC(=O)[C@@H]2CSSC[C@H](NC(=O)[C@H](Cc3ccccc3)NC(=O)[C@H](C)N)C(=O)N[C@@H](CC(N)=O)C(=O)N[C@@H](CC(C)C)C(=O)N[C@@H](CCCNC(=N)N)C(=O)N[C@@H](CCCNC(=N)N)C(=O)N[C@H]3CSSC[C@H](NC(=O)[C@H](CCC(=O)O)NC(=O)[C@H](CCC(=O)O)NC(=O)CNC1=O)C(=O)N[C@@H](CCCCN)C(=O)N[C@H](C(=O)N[C@H](C(=O)N1CCC[C@H]1C(=O)N[C@@H](Cc1ccc(O)cc1)C(N)=O)C(C)C)CSSC[C@H](NC(=O)[C@H](CO)NC(=O)[C@H](CC(C)C)NC(=O)[C@H](CCC(=O)O)NC3=O)C(=O)N[C@@H](CCCNC(=N)N)C(=O)N[C@@H](CO)C(=O)N[C@@H](CC(C)C)C(=O)NCC(=O)N[C@@H](CC(C)C)C(=O)N[C@@H](CC(C)C)C(=O)NCC(=O)N[C@@H](CCCCN)C(=O)N2 (H-AFCNLRRCELSCRSLGLLGKCIGEECKCVPY-NH2; disulfide 3-21, 8-26, 12-28) | 0.024 | 1.7 | – | – | – | – | –
4 | CC[C@H](C)[C@@H]1NC(=O)[C@@H]2CSSC[C@H](NC(=O)[C@H](Cc3ccccc3)NC(=O)[C@H](C)N)C(=O)N[C@@H](CC(N)=O)C(=O)N[C@@H](CC(C)C)C(=O)N[C@@H](CCCNC(=N)N)C(=O)N[C@@H](CCCNC(=N)N)C(=O)N[C@H]3CSSC[C@H](NC(=O)[C@H](CCC(=O)O)NC(=O)[C@H](CCC(=O)O)NC(=O)CNC1=O)C(=O)N[C@@H](CCCCN)C(=O)N[C@H](C(=O)N[C@H](C(=O)N1CCC[C@H]1C(=O)N[C@@H](Cc1ccc(O)cc1)C(=O)O)C(C)C)CSSC[C@H](NC(=O)[C@H](CO)NC(=O)[C@H](CC(C)C)NC(=O)[C@H](CCC(=O)O)NC3=O)C(=O)N[C@@H](CCCNC(=N)N)C(=O)N[C@@H](CO)C(=O)N[C@@H](CC(C)C)C(=O)NCC(=O)N[C@@H](CC(C)C)C(=O)N[C@@H](CC(C)C)C(=O)NCC(=O)N[C@@H](CCCCN)C(=O)N2 (H-AFCNLRRCELSCRSLGLLGKCIGEECKCVPY-OH; disulfide 3-21, 8-26, 12-28) | – | – | 25 | 2.6 | 40 | > 85 | inhibition [3]: inactive; inhibition [7]: inactive
5 | CC[C@H](C)[C@@H]1NC(=O)[C@@H]2CSSC[C@H](NC(=O)[C@H](Cc3ccccc3)NC(=O)[C@H](C)N)C(=O)N[C@@H](CC(N)=O)C(=O)N[C@@H](CC(C)C)C(=O)N[C@@H](CCCNC(=N)N)C(=O)N[C@@H](CCCNC(=N)N)C(=O)N[C@H]3CSSC[C@H](NC(=O)[C@H](CCCCN)NC(=O)[C@H](CCC(=O)O)NC(=O)CNC1=O)C(=O)N[C@@H](CCC(=O)O)C(=O)N[C@H](C(=O)N[C@H](C(=O)N1CCC[C@H]1C(=O)N[C@@H](Cc1ccc(O)cc1)C(=O)O)C(C)C)CSSC[C@H](NC(=O)[C@H](CO)NC(=O)[C@H](CC(C)C)NC(=O)[C@H](CCC(=O)O)NC3=O)C(=O)N[C@@H](CCCNC(=N)N)C(=O)N[C@@H](CO)C(=O)N[C@@H](CC(C)C)C(=O)NCC(=O)N[C@@H](CC(C)C)C(=O)N[C@@H](CC(C)C)C(=O)NCC(=O)N[C@@H](CCCCN)C(=O)N2 (H-AFCNLRRCELSCRSLGLLGKCIGEKCECVPY-OH; disulfide 3-21, 8-26, 12-28) | – | – | 73 | 0.38 | > 85 | 40 | inhibition (INH) [9]: 45.9%; inhibition ([7]; concentration not given here): 76.5%
6 | CC[C@H](C)[C@@H]1NC(=O)[C@@H]2CSSC[C@H](NC(=O)[C@H](Cc3ccccc3)NC(=O)[C@H](C)N)C(=O)N[C@@H](CC(N)=O)C(=O)N[C@@H](CC(C)C)C(=O)N[C@@H](CCCNC(=N)N)C(=O)N[C@@H](CCCNC(=N)N)C(=O)N[C@H]3CSSC[C@H](NC(=O)[C@H](C)NC(=O)[C@H](CCC(=O)O)NC(=O)CNC1=O)C(=O)N[C@@H](CCCCN)C(=O)N[C@H](C(=O)N[C@H](C(=O)N1CCC[C@H]1C(=O)N[C@@H](Cc1ccc(O)cc1)C(=O)O)C(C)C)CSSC[C@H](NC(=O)[C@H](CO)NC(=O)[C@H](CC(C)C)NC(=O)[C@H](CCC(=O)O)NC3=O)C(=O)N[C@@H](CCCNC(=N)N)C(=O)N[C@@H](CO)C(=O)N[C@@H](CC(C)C)C(=O)NCC(=O)N[C@@H](CC(C)C)C(=O)N[C@@H](CC(C)C)C(=O)NCC(=O)N[C@@H](CCCCN)C(=O)N2 (H-AFCNLRRCELSCRSLGLLGKCIGEACKCVPY-OH; disulfide 3-21, 8-26, 12-28) | – | – | – | – | 40 | < 39 | –
